Experimental data as given in ChEMBL document CHEMBL1138950, “Benzimidazole derivatives bearing substituted biphenyls as hepatitis C virus NS5B RNA-dependent RNA polymerase inhibitors: structure-activity relationship studies and identification of a potent and highly selective inhibitor JTK-109” (J Med Chem, 2006).

Tests used:
Huh-5-2 = assay: Viability of Huh5-2 cells by MTT assay; format: functional; settings: Homo sapiens
[1] = Plasma concentration in rat at 30 mg/kg, po after 2 hrs; format: ADME, organism-based; design: dose 30 mg/kg, route oral
How it was run: (§1)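 Rats dosed orally at 30 mg/kg; plasma sampled at 1 and 2 h; n = 2 or 3.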

[2] = Plasma concentration in rat at 30 mg/kg, po after 1 hr; format: ADME, organism-based; design: dose 30 mg/kg, route oral; how it was run: as §1
Hepatitis C virus = assay: Inhibition of HCV subgenomic RNA replication in Huh5-2 cells after 48 hrs by replicon assay; format: functional, organism-based, Hepacivirus hominis; settings: Huh-5-2, 48 h
How it was run: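 Huh-5-2 cells (Huh-7-derived, genotype 1b subgenomic replicon with luciferase reporter) seeded at 5 × 10^3 per well in DMEM with 10% FBS, 37 °C, 5% CO2; compounds added next day, 48 h exposure; luciferase activity read. EC50 is the concentration reducing replication by 50%. Triplicate, mean of three experiments.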

[3] = Therapeutic index, CC50 for viability of Huh5-2 cells/EC50 for inhibition of HCV subgenomic RNA replication; format: cell-based, Huh-5-2; settings: human, read-out: Ratio CC50/EC50
[4] = target: RNA-directed RNA polymerase (Hepacivirus hominis, UniProt O39930); assay: Inhibition of HCV 1b BK six His-tagged C-terminal truncated 544 amino acid NS5B RNA dependent RNA polymerase; design: species or system Hepatitis C virus subtype 1b
Sequence of RNA-directed RNA polymerase (O39930 whole entry, the tested form may be a part): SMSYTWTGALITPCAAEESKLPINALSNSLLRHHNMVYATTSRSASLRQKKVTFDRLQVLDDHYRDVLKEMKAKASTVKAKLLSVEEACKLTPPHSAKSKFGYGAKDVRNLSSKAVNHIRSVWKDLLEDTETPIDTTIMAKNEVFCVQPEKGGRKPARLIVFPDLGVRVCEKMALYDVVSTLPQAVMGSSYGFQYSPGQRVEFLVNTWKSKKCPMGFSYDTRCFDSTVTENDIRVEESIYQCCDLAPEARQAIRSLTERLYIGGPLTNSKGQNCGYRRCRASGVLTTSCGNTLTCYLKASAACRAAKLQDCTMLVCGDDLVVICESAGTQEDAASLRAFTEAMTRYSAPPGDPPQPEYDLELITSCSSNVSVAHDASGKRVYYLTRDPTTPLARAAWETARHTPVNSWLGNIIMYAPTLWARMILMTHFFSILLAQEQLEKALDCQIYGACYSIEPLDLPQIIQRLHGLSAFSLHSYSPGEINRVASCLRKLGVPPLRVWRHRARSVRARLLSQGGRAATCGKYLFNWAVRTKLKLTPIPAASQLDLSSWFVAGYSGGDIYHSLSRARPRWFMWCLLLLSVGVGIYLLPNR
How it was run: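 HCV genotype 1b (BK) NS5B lacking 47 C-terminal residues, His6-tagged, E. coli-expressed; 7 nM enzyme with 5 µg HCV 3′X RNA template-primer, 50 µM each ATP/GTP/CTP, 2 µM UTP plus [3H]-UTP; pH 7.5 Tris, 5 mM MgCl2. Compounds in DMSO (5% final). 60 min at 25 °C; TCA-precipitable radioactivity read. Triplicate, mean of three experiments.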

Row | Structure (SMILES) | CC50 (Huh-5-2) [µM] | concentration at 2 h [1] [nM] | concentration at 1 h [2] [nM] | EC50 (Hepatitis C virus) [µM] | selectivity ratio [3] | IC50 [4] [µM]
1 | CC(=O)N(C)c1ccc(-c2ccc(Cl)cc2)c(COc2ccc(-c3nc4cc(C(=O)O)ccc4n3C3CCCCC3)c(F)c2)c1 | 26 | 1100 | 900 | 0.15 | 173 | 0.016
2 | O=C(O)c1ccc2c(c1)nc(-c1ccc(OCc3cc(C(=O)NCCO)ccc3-c3ccc(Cl)cc3)cc1F)n2C1CCCCC1 | 26 |  |  | 0.94 | 28 | 0.021
3 | CC(C)NC(=O)c1ccc(-c2ccc(Cl)cc2)c(COc2ccc(-c3nc4cc(C(=O)O)ccc4n3C3CCCCC3)c(F)c2)c1 | 22 | 300 | 1100 | 0.2 | 110 | 0.013
4 | CN(C)S(=O)(=O)c1ccc(-c2ccc(Cl)cc2)c(COc2ccc(-c3nc4cc(C(=O)O)ccc4n3C3CCCCC3)cc2)c1 | 26 |  |  | 0.66 | 39 | 0.023
5 | CN(C)C(=O)c1ccc(-c2ccc(Cl)cc2)c(COc2ccc(-c3nc4cc(C(=O)O)ccc4n3C3CCCCC3)cc2)c1 | 28 |  |  | 0.37 | 76 | 0.015
6 | Cc1ncc(COc2ccc(-c3nc4cc(C(=O)O)ccc4n3C3CCCCC3)cc2)c(-c2ccc(Cl)cc2)n1 | 24 |  |  | 1.5 | 16 | 0.088
7 | NC(=O)c1ccc(-c2ccc(Cl)cc2COc2ccc(-c3nc4cc(C(=O)O)ccc4n3C3CCCCC3)cc2)cc1 | > 50 |  |  | 2.5 |  | 0.069
8 | COc1ccc(-c2ccc(Cl)cc2COc2ccc(-c3nc4cc(C(=O)O)ccc4n3C3CCCCC3)cc2)cc1 | 25 |  |  | 2.4 |  | 0.1
9 | O=C(O)c1ccc2c(c1)nc(-c1ccc(OCc3cc(Cl)ccc3-c3ccccc3)cc1)n2C1CCCCC1 | 25 |  |  | 3.7 |  | 0.2
10 | CN(C)C(=O)c1ccc(COc2ccc(-c3nc4cc(C(=O)O)ccc4n3C3CCCCC3)cc2)c(-c2ccc(Cl)cc2)c1 | 25 |  |  | 0.84 | 30 | 0.032
11 | O=C(O)c1ccc2c(c1)nc(-c1ccc(OCc3ccccc3-c3ccccc3)c(F)c1)n2C1CCCCC1 |  |  |  |  |  | 0.38
12 | O=C(O)c1ccc2c(c1)nc(-c1ccc(OCc3ncccc3-c3ccc(Cl)cc3)cc1)n2C1CCCCC1 | 25 |  |  | 3.9 | 6 | 0.15
13 | O=C(O)c1ccc2c(c1)nc(-c1ccc(OCc3cccnc3-c3ccc(Cl)cc3)cc1)n2C1CCCCC1 | > 50 |  |  | 1.2 | > 41 | 0.053
14 | O=C(O)c1ccc2c(c1)nc(-c1ccc(OCc3ccccc3-c3ccccc3)cc1Cl)n2C1CCCCC1 |  |  |  |  |  | 0.35
15 | CN(C)c1ccc(-c2ccc(Cl)cc2)c(COc2ccc(-c3nc4cc(C(=O)O)ccc4n3C3CCCCC3)cc2)c1 | 30 |  |  | 2.6 | 12 | 0.063
16 | O=C(O)c1ccc2c(c1)nc(-c1ccc(OCc3ccccc3-c3ccccc3)cc1F)n2C1CCCCC1 |  |  |  |  |  | 0.1
17 | CN(C)C(=O)Nc1ccc(-c2ccc(Cl)cc2)c(COc2ccc(-c3nc4cc(C(=O)O)ccc4n3C3CCCCC3)c(F)c2)c1 | 25 |  |  | 0.62 | 40 | 0.022
18 | O=C(O)c1ccc2c(c1)nc(-c1ccc(OCc3cc(Cl)ccc3-c3cccnc3)cc1)n2C1CCCCC1 |  |  |  | 2.6 |  | 0.29
19 | COc1ccc(-c2ccc(Cl)cc2)c(COc2ccc(-c3nc4cc(C(=O)O)ccc4n3C3CCCCC3)cc2)c1 | 24 |  |  | 1.6 | 15 | 0.037

Row | Structure (SMILES) | CC50 (Huh-5-2) [µM] | concentration at 2 h [1] [nM] | concentration at 1 h [2] [nM] | EC50 (Hepatitis C virus) [µM] | selectivity ratio [3] | IC50 [4] [µM]
20 | NC(=O)c1ccc(-c2ccc(Cl)cc2)c(COc2ccc(-c3nc4cc(C(=O)O)ccc4n3C3CCCCC3)cc2)c1 | 26 |  |  | 0.79 | 33 | 0.013
21 | O=C(O)c1ccc2c(c1)nc(-c1ccc(OCc3cc(Cl)ccc3-c3cccc(Cl)c3)cc1)n2C1CCCCC1 | 32 |  |  | 6.5 |  | 0.48
22 | Cc1nc(-c2ccc(Cl)cc2)c(COc2ccc(-c3nc4cc(C(=O)O)ccc4n3C3CCCCC3)cc2)s1 | 39 |  |  | 2.9 | 13 | 0.09
23 | N#Cc1ccc(-c2ccc(Cl)cc2)c(COc2ccc(-c3nc4cc(C(=O)O)ccc4n3C3CCCCC3)cc2)c1 | 23 |  |  | 0.82 | 28 | 0.041
24 | O=C(O)c1ccc2c(c1)nc(-c1ccc(OCc3ccccc3-c3ccc(Cl)cc3)cc1)n2C1CCCCC1 | 35 |  |  | 3.2 | 11 | 0.078
25 | COc1cc(OCc2ccccc2-c2ccccc2)ccc1-c1nc2cc(C(=O)O)ccc2n1C1CCCCC1 |  |  |  |  |  | 1.1
26 | O=C(O)c1ccc2c(c1)nc(-c1ccc(OCc3cc(C(=O)N4CCC(O)CC4)ccc3-c3ccc(Cl)cc3)cc1F)n2C1CCCCC1 | 26 |  | 100 | 0.38 | 68 | 0.014
27 | Cc1nc(COc2ccc(-c3nc4cc(C(=O)O)ccc4n3C3CCCCC3)cc2)c(-c2ccc(Cl)cc2)s1 | 31 |  |  | 6.3 | 4.9 | 0.17
28 | O=C(O)c1ccc(-c2ccc(Cl)cc2)c(COc2ccc(-c3nc4cc(C(=O)O)ccc4n3C3CCCCC3)cc2)c1 | > 50 |  |  | > 10 |  | 0.024
29 | Cc1ccc(-c2ccc(Cl)cc2COc2ccc(-c3nc4cc(C(=O)O)ccc4n3C3CCCCC3)cc2)cc1 | 25 |  |  | 3.4 |  | 0.098
30 | O=C(O)c1ccc2c(c1)nc(-c1ccc(OCc3ccccc3-c3ccccc3)cc1C(F)(F)F)n2C1CCCCC1 |  |  |  |  |  | 0.93
31 | CC(=O)Nc1ccc(-c2ccc(Cl)cc2)c(COc2ccc(-c3nc4cc(C(=O)O)ccc4n3C3CCCCC3)cc2)c1 | 23 |  |  | 1.3 | 18 | 0.022
32 | NS(=O)(=O)c1ccc(-c2ccc(Cl)cc2)c(COc2ccc(-c3nc4cc(C(=O)O)ccc4n3C3CCCCC3)cc2)c1 | 27 |  |  | 1.5 | 18 | 0.016
33 | O=C(O)c1ccc2c(c1)nc(-c1ccc(OCc3cc(C(=O)NCc4ccccc4)ccc3-c3ccc(Cl)cc3)cc1)n2C1CCCCC1 | 22 |  |  | 1.1 | 20 | 0.029
34 | CC(=O)c1ccc(-c2ccc(Cl)cc2)c(COc2ccc(-c3nc4cc(C(=O)O)ccc4n3C3CCCCC3)cc2)c1 | 24 |  |  | 0.34 | 71 | 0.018
35 | N#Cc1ccc(-c2ccc(Cl)cc2COc2ccc(-c3nc4cc(C(=O)O)ccc4n3C3CCCCC3)cc2)cc1 | 26 |  |  | 1.3 |  | 0.055
36 | O=C(O)c1ccc2c(c1)nc(-c1ccc(OCc3cc(Cl)ccc3-c3ccc(Cl)cc3)cc1)n2C1CCCCC1 | 26 |  |  | 3 | 13 | 0.05
37 | CNC(=O)c1ccc(-c2ccc(Cl)cc2)c(COc2ccc(-c3nc4cc(C(=O)O)ccc4n3C3CCCCC3)cc2)c1 | 25 |  |  | 0.53 | 47 | 0.018
